According to ChEMBL document CHEMBL3352321, “Design and total synthesis of Mannich derivatives of marine natural product lamellarin D as cytotoxic agents” (2014):
Active and inactive are the calls of the source. The rule behind the calls is not given here.

What was measured:
HT-29 = test: Antiproliferative activity against human HT-29 cells assessed as growth inhibition after 72 hrs by MTT assay; assay type: functional; details: HT-29, 72 h
Summary of the method: (§1)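 ATCC-sourced cells seeded at 4000 per well and left 12 h, then medium exchanged for fresh medium carrying graded compound concentrations for 72 h. MTT (5 mg/mL, 10 µl) added for 3 h, formazan dissolved in DMSO, absorbance read at 540 nm. GI50 taken from dose-response curve; mean ± SEM of three independent experiments.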

MDA-MB-231 = test: Antiproliferative activity against human MDA-MB-231 cells assessed as growth inhibition after 72 hrs by MTT assay; assay type: functional; details: MDA-MB-231, 72 h; summary of the method: as §1
K562 = test: Antiproliferative activity against human K562 cells assessed as growth inhibition after 72 hrs by MTT assay; assay type: functional; details: K562, 72 h; summary of the method: as §1
HepG2 = test: Antiproliferative activity against human HepG2 cells assessed as growth inhibition after 72 hrs by MTT assay; assay type: functional; details: HepG2, 72 h; summary of the method: as §1
[1] = target: T1, DNA topoisomerase (Bos taurus) (UniProt A0JN73); test: Inhibition of calf thymus Topoisomerase 1-mediated relaxation of supercoiled pBR322 DNA at 100 uM after 30 mins by gel electrophoresis
T1 sequence (whole entry): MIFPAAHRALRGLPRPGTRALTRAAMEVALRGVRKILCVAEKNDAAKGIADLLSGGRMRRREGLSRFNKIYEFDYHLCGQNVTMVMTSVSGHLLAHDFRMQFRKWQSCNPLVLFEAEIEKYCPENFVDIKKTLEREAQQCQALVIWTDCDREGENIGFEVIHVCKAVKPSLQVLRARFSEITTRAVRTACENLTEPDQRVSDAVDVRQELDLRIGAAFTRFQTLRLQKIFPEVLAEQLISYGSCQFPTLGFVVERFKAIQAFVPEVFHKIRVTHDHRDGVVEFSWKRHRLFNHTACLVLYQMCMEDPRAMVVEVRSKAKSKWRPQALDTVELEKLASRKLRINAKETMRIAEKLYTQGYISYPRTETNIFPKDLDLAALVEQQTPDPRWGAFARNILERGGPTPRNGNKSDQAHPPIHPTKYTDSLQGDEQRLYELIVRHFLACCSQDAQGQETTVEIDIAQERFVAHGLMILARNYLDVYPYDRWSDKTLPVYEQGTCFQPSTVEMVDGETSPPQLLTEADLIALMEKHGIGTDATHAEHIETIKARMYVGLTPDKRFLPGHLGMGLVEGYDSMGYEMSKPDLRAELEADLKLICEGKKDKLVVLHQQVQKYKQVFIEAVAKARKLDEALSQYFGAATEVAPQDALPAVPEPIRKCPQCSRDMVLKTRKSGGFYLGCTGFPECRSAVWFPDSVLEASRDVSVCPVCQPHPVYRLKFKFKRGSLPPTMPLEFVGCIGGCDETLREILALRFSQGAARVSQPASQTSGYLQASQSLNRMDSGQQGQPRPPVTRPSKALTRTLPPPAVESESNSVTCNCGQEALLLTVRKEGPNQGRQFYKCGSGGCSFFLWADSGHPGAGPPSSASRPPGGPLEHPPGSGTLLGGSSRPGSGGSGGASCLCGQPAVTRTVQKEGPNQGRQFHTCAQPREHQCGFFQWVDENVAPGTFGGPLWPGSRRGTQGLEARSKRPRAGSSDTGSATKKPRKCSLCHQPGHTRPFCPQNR
Summary of the method: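 Supercoiled pBR322 DNA incubated with 1 unit calf thymus topoisomerase I, with or without compound at 100 µM, 30 min at 37 °C. Stopped with 10% SDS, run on 1% agarose gel, stained 15 min with DNA gel stain and imaged under UV. Controls without enzyme included.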

Compound | GI50 (HT-29) [µM] | GI50 (MDA-MB-231) [µM] | GI50 (K562) [µM] | GI50 (HepG2) [µM] | inhibition [1]
COc1cc(-c2c3c4cc(OC)c(O)cc4oc(=O)c3n3ccc4c(CN5CCOCC5)c(O)c(OC)cc4c23)ccc1O | 13 | 19.9 | 2.84 | 4.47 | Active
COc1cc(-c2c3c4cc(OC)c(O)cc4oc(=O)c3n3ccc4c(CN(C)C)c(O)c(OC)cc4c23)ccc1O | 15 | 13.1 | 1.34 | 6.37 | Active
COc1cc(-c2c3c4cc(OC)c(O)cc4oc(=O)c3n3ccc4cc(O)c(OC)cc4c23)ccc1O [LAMELLARIN D] | 4.47 | 0.32 | 0.08 | 0.09 | Active
COc1cc(-c2c3c4cc(OC)c(O)cc4oc(=O)c3n3ccc4c(CN5CCCCC5)c(O)c(OC)cc4c23)ccc1O | 18.3 | 33.1 | 9.94 | 21.3 | Active
COc1cc(-c2c3n(c4c(=O)oc5cc(O)c(OC)cc5c24)CCc2cc(O)c(OC)cc2-3)ccc1O | 40.8 | 17.9 | 1.61 | 2.14 | inactive
CCCN(CCC)Cc1c(O)c(OC)cc2c1oc(=O)c1c2c(-c2ccc(O)c(OC)c2)c2c3cc(OC)c(O)c(CN(C)C)c3ccn21 | 2.83 | 6.15 | 7.16 | 15.8 | Active

More lines, in order of falling GI50 (HT-29), values ahead:

GI50 (HT-29) [µM] | GI50 (MDA-MB-231) [µM] | GI50 (K562) [µM] | GI50 (HepG2) [µM] | inhibition [1] | Compound
6.41 | 3.98 | 1.85 | 30.1 | inactive | COc1cc2c(cc1O)oc(=O)c1c2c(-c2cc(CN(C)C)c(O)c(OC)c2)c2c3cc(OC)c(O)cc3ccn21
5.68 | 9.89 | 9.62 | > 50 | Active | COc1cc(-c2c3c4cc(OC)c(O)c(CN(C)C)c4oc(=O)c3n3ccc4c(CN(C)C)c(O)c(OC)cc4c23)ccc1O
5.46 | 3.3 | 0.43 | 2.63 | inactive | COc1cc(-c2c3c4cc(OC)c(O)c(CN(C)C)c4oc(=O)c3n3ccc4cc(O)c(OC)cc4c23)ccc1O
2.92 | 9.75 | 2.37 | 6.83 | Active | CCCN(CCC)Cc1c(O)c(OC)cc2c1oc(=O)c1c2c(-c2ccc(O)c(OC)c2)c2c3cc(OC)c(O)cc3ccn21
2.64 | 4.87 | 2.25 | 3.69 | Active | COc1cc(-c2c3c4cc(OC)c(O)c(CN5CCOCC5)c4oc(=O)c3n3ccc4cc(O)c(OC)cc4c23)ccc1O
2.52 | 5.78 | 1.04 | 5.04 | Active | CCN(CC)Cc1c(O)c(OC)cc2c1oc(=O)c1c2c(-c2ccc(O)c(OC)c2)c2c3cc(OC)c(O)cc3ccn21
2.5 | 7.25 | 1.95 | 6.99 | Active | COc1cc(-c2c3c4cc(OC)c(O)c(CN5CCCCC5)c4oc(=O)c3n3ccc4cc(O)c(OC)cc4c23)ccc1O
